“And” between values parts separate entries of the source, which are not always exact repeats. Equal entries are not always repeated.

Amount incorporated (M (M of tubulin)-1), Incorporated and Ratio data for 1 compound are collected here from ChEMBL document CHEMBL1127780, “Synthesis of a photoaffinity taxol analogue and its use in labeling tubulin” (J Med Chem, 1994).

The subject of test [1] is Tubulin (Bos taurus). The test can be described thus: The photoincorporation of [3H]AzB-taxol into tubulin was evaluated from polymerized tubulin.
Test [2] deals with Tubulin beta chain (Sus scrofa) (UniProt P02554). The test can be described thus: The photoincorporation of [3H]-AzB-taxol into beta-subunit of tubulin was evaluated at initial ratio of 1.0.
Test [3] can be described thus: The ratio of […]/tubulin noncovalently bound […] at initial ratio of 4.0. A digest of the protocol: (§1)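 Noncovalent binding without irradiation: 5 μM tubulin with varied [3H]AzB-taxol, 20 min at 37 °C. Centrifuged at 40000g; pellets washed with buffer, recentrifuged and dissolved in 0.1 M NaOH. Bound mol/mol from protein and radioactivity.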
Test [4] is described as follows: The ratio of AzT-taxol/tubulin covalently bound after irradiation at initial ratio of 4.0. A digest of the protocol: (§2)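 Tubulin (5 μM) with [3H]AzB-taxol at varied initial ratios, 20 min at 37 °C in Pipes/EGTA/MgSO4/DTT/GTP buffer pH 6.9, then irradiated 20 min at 300 nm. Centrifuged at 40000g, 10 min, 37 °C. Pellet washed repeatedly with 50% ethanol, dissolved in 0.1 M NaOH. Covalent mol/mol from radioactivity and protein.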

In test [5] the test system is Tubulin (Bos taurus). The test can be described thus: The photoincorporation of [3H]AzB-taxol into tubulin was evaluated from tubulin in 8M urea.
Test [6] deals with Tubulin beta chain (Sus scrofa) (UniProt P02554). Nature of the test: The photoincorporation of [3H]AzB-taxol into beta-subunit of tubulin was evaluated at initial ratio of 0.5.
Test [7] deals with Tubulin (Bos taurus). The test can be described thus: The incorporation of [3H]AzB-taxol into tubulin was evaluated after irradiation with 300 nM lamp.
The nature of test [8]: The ratio of […]/tubulin noncovalently bound […] at initial ratio of 1.0. In a few lines: as §1
Test [9] can be described thus: The ratio of AzT-taxol/tubulin noncovalently bound […] at initial ratio of 3.0. In a few lines:
as §1

In test [10] the test system is Tubulin (Bos taurus). The test can be described thus: The inhibition of photoincorporation of AzB-taxol into tubulin was evaluated in the presence of 7.5 uM of taxol; Complete inhibition.
Test [11] can be described thus: The ratio of AzT-taxol/tubulin covalently bound after irradiation at initial ratio of 3.0. In a few lines:
as §2

A short description of test [12]: The ratio of AzT-taxol/tubulin noncovalently bound […] at initial ratio of 2.0. In a few lines:
as §1

The test system of test [13] is Tubulin (Bos taurus). The test can be described thus: The photoincorporation of [3H]AzB-taxol into tubulin was evaluated by preirradiation of the compound.
The test system of test [14] is Tubulin (Bos taurus). The test can be described thus: The incorporation of [3H]AzB-taxol into tubulin was evaluated after irradiation with 350 nM lamp.
Test [15] has as its target Tubulin alpha chain (Sus scrofa) (UniProt P02550). Nature of the test: The photoincorporation of [3H]AzB-taxol into alpha-subunit of tubulin was evaluated at initial ratio of 0.5. A digest of the protocol: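 Tubulin (5 μM) with [3H]AzB-taxol at the stated initial ratio, 20 min at 37 °C, then irradiated 20 min at 300 nm. Ethanol-washed precipitate run on SDS-PAGE (7.5% running gel, 3% stacking gel) and stained with Coomassie. α- and β-bands excised, dissolved in 30% H2O2 at 65 °C and counted; results are % of incorporation per subunit, n = 2–3 experiments.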

The nature of test [16]: The ratio of AzT-taxol/tubulin covalently bound after irradiation at initial ratio of 0.5. In a few lines:
as §2

The subject of test [17] is Tubulin alpha chain (Bos taurus). The test can be described thus: The photoincorporation of [3H]AzB-taxol into alpha-subunit of tubulin was evaluated at initial ratio of 1.0.
Test [18] is described as follows: The ratio of AzT-taxol/tubulin covalently bound after irradiation at initial ratio of 1.0. A digest of the protocol: as §2
Test [19] has as its system Tubulin (Bos taurus). The test can be described thus: The incorporation of [3H]AzB-taxol into tubulin was evaluated after irradiation with 254 nM lamp.
Test [20] is described as follows: The ratio of AzT-taxol/tubulin covalently bound after irradiation at initial ratio of 2.0. In a few lines: as §2
In test [21] the test system is Tubulin (Bos taurus). The test can be described thus: The photoincorporation of [3H]AzB-taxol into tubulin was evaluated from unpolymerized tubulin on ice.
For test [22], the system named is Tubulin (Bos taurus). Nature of the test: The photoincorporation of [3H]AzB-taxol into tubulin was evaluated by incubation in dark.
A short description of test [23]: The ratio of AzT-taxol/tubulin noncovalently bound after irradiation at initial ratio of 0.5. The note with it: in the assay text read “before irradiation” for “after irradiation”. In a few lines: as §1

Sequence of Tubulin beta chain (Sus scrofa) (P02554 whole entry, looked up): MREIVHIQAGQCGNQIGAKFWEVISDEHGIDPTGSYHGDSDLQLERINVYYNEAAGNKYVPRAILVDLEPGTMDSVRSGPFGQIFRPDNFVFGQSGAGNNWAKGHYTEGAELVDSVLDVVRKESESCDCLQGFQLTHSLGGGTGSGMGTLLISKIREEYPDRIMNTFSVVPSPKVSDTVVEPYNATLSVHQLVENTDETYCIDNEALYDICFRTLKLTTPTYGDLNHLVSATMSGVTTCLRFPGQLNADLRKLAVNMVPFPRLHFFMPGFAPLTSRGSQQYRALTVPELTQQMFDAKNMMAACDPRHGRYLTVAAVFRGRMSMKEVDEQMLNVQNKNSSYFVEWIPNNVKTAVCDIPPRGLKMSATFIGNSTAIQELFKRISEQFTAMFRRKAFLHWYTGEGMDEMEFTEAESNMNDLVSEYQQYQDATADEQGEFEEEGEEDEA
Sequence of Tubulin alpha chain (Sus scrofa) (P02550 whole entry, looked up): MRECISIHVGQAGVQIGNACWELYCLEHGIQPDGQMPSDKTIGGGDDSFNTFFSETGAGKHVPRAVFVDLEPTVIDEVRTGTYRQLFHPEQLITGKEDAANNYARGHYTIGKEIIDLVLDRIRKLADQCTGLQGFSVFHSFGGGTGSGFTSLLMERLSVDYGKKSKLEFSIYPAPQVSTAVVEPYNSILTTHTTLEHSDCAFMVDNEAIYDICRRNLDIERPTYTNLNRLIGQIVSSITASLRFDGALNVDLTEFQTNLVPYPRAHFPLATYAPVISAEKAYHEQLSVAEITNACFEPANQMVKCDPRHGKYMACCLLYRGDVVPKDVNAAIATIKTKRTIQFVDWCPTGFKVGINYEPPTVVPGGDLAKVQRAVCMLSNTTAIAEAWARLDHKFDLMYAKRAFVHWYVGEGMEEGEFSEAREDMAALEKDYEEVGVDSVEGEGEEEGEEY

Take `CC(=O)O[C@H]1C(=O)[C@@]2(C)C([C@H](OC(=O)c3ccccc3)[C@]3(O)C[C@H](OC(=O)[C@H](O)C(NC(=O)c4ccc(N=[N+]=[N-])cc4)c4ccccc4)C(C)=C1C3(C)C)[C@]1(OC(C)=O)CO[C@@H]1C[C@@H]2O` (stereo partly drawn): the Amount incorporated (M (M of tubulin)-1) in the test with Tubulin (Bos taurus) [1] came to 0.15; in the test with Tubulin (Bos taurus) [5] it was 0.015; in the test on Tubulin (Bos taurus) [7] it was 0.12; in the test with Tubulin (Bos taurus) [13], 0.016; in the test on Tubulin (Bos taurus) [14], 0.025; in the test with Tubulin (Bos taurus) [19] it was 0.13. The Amount incorporated (M (M of tubulin)-1) in the test on Tubulin (Bos taurus) [21] turned out to be 0.03; in the test with Tubulin (Bos taurus) [22], 0.008. Besides, the Incorporated was 86% in [2]; 80% and 81% in test [6]; “Complete inhibition” in the test on Tubulin (Bos taurus) [10]; 20% and 19% in test [15]; 14% in test [17]. Further, the Ratio in [3] worked out at 1.19; in test [4], 0.24; in test [8], 0.85; in test [9] it was 1.2; in test [11], 0.23; in test [12], 1.22. For the same compound, the Ratio is 0.13 in test [16], 0.17 in test [18], 0.23 in [20] and 0.5 in test [23].
